Data: ChEMBL document CHEMBL4342456, “Preventing Morphine-Seeking Behavior through the Re-Engineering of Vincamine's Biological Activity” (J Med Chem, 2020)
pIC50: −log10 of the molar value.

What was measured:
Cannabinoid receptor 1 = Cannabinoid receptor 1 (Homo sapiens, UniProt P21554); assay: Antagonist activity at human Gi/o-coupled CNR1 expressed in CHOK1 cells assessed as inhibition in CP55940-induced beta-arrestin 2 recruitment at 20 uM incubated for 30 mins followed by CP55940 addition and measured after 90 or 180 mins by pathhunter beta-arrestin assay relative to control; assay type: cell-based
How it was run: (§1)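 PathHunter beta-arrestin recruitment, antagonist mode, run at DiscoverX. Cells seeded and held at 37 °C, then preincubated with test sample for 30 min at 37 °C or room temperature (1% vehicle). Agonist then added at EC80 for 90 or 180 min. IC50 comes from concentration–response runs in the same format.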

Cannabinoid receptor 2 = Cannabinoid receptor 2 (Homo sapiens, UniProt P34972); assay: Antagonist activity at human Gi/o-coupled CNR2 expressed in CHOK1 cells assessed as inhibition in CP55940-induced beta-arrestin 2 recruitment at 20 uM incubated for 30 mins followed by CP55940 addition and measured after 90 or 180 mins by pathhunter beta-arrestin assay relative to control; assay type: cell-based; how it was run: as §1
[1] = biological target: T1, Muscarinic acetylcholine receptor M4 (Homo sapiens, UniProt P08173); assay: Antagonist activity at human Gs/Gi/o-coupled CHRM4 expressed in CHOK1 cells assessed as inhibition in acetylcholine-induced beta-arrestin 2 recruitment incubated for 30 mins followed by acetylcholine addition and measured after 90 or 180 mins by pathhunter beta-arrestin assay; assay type: cell-based
T1 sequence (P08173 whole entry): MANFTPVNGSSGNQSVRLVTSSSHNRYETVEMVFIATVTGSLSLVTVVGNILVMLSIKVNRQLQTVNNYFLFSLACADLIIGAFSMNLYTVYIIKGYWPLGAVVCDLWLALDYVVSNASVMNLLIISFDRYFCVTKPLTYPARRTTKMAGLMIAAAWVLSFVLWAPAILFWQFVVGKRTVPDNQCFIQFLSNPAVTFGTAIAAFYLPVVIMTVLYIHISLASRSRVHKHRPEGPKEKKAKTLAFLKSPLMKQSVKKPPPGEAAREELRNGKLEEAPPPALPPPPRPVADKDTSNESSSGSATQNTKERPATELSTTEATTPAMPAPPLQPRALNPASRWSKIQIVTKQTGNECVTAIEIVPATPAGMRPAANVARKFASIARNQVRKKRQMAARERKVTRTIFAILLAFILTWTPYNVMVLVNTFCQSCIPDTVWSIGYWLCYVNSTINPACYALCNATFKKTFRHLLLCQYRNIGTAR
How it was run: as §1, with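 “min. […]” for “min.”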

[2] = Toxicity in C57BL/6J mouse at 60 nmol, icv measured for 2 days by conditioned place preference test; conditions: in vivo, icv_or_intrathecal, 48 h
[3] = biological target: Histamine H1 receptor (Homo sapiens) (UniProt P35367); conditions: at 20 µM
[4] = biological target: C-X-C chemokine receptor type 4 (Homo sapiens) (UniProt P61073); assay: Antagonist activity at human Gi/o-coupled CXCR4 expressed in mouse C2C12 cells assessed as inhibition in CXCL12-induced beta-arrestin 2 recruitment at 20 uM incubated for 30 mins followed by CXCL12 addition and measured after 90 or 180 mins by pathhunter beta-arrestin assay relative to control; assay type: cell-based; how it was run: as §1
[5] = biological target: T2, Orexin receptor type 2 (Homo sapiens) (UniProt O43614); assay: (§2) Antagonist activity at human Gq-coupled HCRTR2 expressed in CHOK1 cells assessed as inhibition in Orexin A-induced beta-arrestin 2 recruitment at 20 uM incubated for 30 mins followed by Orexin A addition and measured after 90 or 180 mins by pathhunter beta-arrestin assay relative to control; assay type: cell-based; how it was run: as §1
T2 sequence (whole entry): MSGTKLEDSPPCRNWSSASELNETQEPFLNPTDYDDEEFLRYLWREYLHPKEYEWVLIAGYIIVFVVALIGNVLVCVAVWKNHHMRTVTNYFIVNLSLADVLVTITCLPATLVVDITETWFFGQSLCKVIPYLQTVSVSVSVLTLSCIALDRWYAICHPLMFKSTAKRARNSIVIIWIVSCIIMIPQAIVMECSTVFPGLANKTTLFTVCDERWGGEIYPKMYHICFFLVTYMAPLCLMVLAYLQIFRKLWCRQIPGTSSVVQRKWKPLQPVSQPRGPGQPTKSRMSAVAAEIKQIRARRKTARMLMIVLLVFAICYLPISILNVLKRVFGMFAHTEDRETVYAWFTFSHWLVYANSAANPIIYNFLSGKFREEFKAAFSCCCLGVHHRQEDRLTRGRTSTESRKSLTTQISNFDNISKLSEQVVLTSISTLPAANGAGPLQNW

[6] = biological target: T3, Glucose-dependent insulinotropic receptor (Homo sapiens) (UniProt Q8TDV5); assay: Antagonist activity at human GPR119 assessed as inhibition in oleoylethanolamide-induced beta-arrestin 2 recruitment at 20 uM incubated for 30 mins followed by oleoylethanolamide addition and measured after 90 or 180 mins by pathhunter beta-arrestin assay relative to control; how it was run: as §1
T3 sequence (whole entry): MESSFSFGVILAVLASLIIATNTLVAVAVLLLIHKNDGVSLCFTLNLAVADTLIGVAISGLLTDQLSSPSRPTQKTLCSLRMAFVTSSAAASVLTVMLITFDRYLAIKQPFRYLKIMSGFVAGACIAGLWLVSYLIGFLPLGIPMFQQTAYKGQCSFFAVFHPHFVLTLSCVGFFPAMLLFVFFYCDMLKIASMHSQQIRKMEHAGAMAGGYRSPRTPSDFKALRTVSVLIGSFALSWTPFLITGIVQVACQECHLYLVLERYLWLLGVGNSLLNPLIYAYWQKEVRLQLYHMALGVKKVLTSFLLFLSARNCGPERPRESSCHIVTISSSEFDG

[7] = biological target: T4, Prolactin-releasing peptide receptor (Homo sapiens) (UniProt P49683); assay: as §2, with “PRLHR” for “HCRTR2”, “prolactin releasing peptide (1 to 31)-induced” for “Orexin A-induced”, “prolactin releasing peptide (1 to 31)” for “Orexin A”; assay type: cell-based; how it was run: as §1
T4 sequence (whole entry): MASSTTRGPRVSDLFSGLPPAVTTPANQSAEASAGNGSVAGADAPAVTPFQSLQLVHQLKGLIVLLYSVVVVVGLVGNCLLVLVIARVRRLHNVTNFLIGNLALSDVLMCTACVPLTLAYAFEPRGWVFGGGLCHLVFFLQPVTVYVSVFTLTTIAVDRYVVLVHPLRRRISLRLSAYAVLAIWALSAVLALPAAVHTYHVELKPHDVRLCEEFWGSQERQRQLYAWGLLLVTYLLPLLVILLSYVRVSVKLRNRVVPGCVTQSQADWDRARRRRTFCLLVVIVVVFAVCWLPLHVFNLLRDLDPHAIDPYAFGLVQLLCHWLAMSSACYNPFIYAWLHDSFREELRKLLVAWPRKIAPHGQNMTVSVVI

[8] = Stability of compound in pH 4.88 HCl aqueous solution assessed as parent compound remaining at 0.026 mmol measured after 24 hrs; assay type: physicochemical; conditions: read-out: Stability
How it was run: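 Acid stability: compound held 24 h at 37 °C in acidic aqueous media at pH 2.0 or pH 4.88. Percent recovery of parent compound was measured.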

C-X-C chemokine receptor type 4 (Homo sapiens), sequence (P61073 whole entry): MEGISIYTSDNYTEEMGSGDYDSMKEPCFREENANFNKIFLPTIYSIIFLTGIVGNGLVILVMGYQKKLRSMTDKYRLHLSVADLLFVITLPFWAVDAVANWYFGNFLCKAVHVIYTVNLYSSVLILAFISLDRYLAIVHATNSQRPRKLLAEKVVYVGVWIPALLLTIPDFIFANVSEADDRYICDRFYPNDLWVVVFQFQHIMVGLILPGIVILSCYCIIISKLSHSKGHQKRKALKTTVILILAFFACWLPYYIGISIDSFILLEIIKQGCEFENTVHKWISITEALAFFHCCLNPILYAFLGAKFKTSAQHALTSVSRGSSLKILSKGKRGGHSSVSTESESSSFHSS
Cannabinoid receptor 1, sequence (P21554 whole entry): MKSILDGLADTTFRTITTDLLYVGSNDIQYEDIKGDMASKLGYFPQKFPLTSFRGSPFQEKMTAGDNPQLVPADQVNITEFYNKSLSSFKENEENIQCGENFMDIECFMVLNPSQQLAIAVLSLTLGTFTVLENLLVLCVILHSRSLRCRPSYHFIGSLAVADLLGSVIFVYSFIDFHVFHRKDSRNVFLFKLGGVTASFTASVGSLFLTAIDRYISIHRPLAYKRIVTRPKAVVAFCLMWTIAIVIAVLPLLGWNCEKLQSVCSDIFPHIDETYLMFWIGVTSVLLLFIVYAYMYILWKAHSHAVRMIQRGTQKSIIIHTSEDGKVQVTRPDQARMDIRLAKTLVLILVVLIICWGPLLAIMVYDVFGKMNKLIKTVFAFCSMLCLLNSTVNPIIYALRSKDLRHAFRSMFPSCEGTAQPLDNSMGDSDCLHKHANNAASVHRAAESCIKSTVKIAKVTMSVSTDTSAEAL
Cannabinoid receptor 2, sequence (P34972 whole entry): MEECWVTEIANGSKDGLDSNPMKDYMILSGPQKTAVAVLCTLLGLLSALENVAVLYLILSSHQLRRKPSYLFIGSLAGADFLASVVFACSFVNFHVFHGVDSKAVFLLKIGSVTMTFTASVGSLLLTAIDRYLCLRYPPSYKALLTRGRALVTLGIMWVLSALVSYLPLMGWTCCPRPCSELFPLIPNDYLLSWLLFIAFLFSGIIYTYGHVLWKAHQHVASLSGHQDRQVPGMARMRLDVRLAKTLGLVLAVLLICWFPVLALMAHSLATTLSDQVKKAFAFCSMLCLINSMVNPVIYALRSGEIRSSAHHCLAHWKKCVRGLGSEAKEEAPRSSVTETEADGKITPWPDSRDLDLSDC
Histamine H1 receptor (Homo sapiens), sequence (P35367 whole entry): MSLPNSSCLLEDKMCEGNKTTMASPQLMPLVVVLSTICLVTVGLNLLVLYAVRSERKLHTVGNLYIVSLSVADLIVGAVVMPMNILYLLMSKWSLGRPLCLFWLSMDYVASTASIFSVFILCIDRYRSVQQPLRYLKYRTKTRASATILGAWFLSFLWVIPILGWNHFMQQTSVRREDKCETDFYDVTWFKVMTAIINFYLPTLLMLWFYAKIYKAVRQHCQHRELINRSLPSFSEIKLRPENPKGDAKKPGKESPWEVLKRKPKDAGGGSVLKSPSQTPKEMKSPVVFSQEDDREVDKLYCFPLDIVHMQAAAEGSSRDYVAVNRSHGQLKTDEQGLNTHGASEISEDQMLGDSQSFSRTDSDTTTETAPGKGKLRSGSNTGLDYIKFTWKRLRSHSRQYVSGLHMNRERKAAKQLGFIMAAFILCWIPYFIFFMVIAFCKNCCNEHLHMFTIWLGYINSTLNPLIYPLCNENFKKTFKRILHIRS

inhibition (Cannabinoid receptor 1): 48%
inhibition (Cannabinoid receptor 2): 60%
pIC50 [1]: 4.90
inhibition [3]: 17%
inhibition [4]: 34%
inhibition [5]: 80%
inhibition [6]: 30%
inhibition [7]: 59%
remaining at 24 h, 0.026 mmol [8]: 99.2%
SMILES: CC[C@@]12CCCN3CCc4c([nH]c5ccccc45)[C@]31N(Cc1cn(Cc3ccccc3)nn1)C(=O)C2
Activity [2]: Non-Toxic
